Data reported in ChEMBL document CHEMBL5724801, “EUbOPEN Chemogenomics Library - Multiplex” (2024).
“And” between values parts separate entries of the source, which are not always exact repeats. Equal entries are not always repeated.

Columns and labels:
Fibroblast = assay: Multiplex assay against human fibroblast; assay type: toxicity, cell-based
How it was run: (§1)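 On a CQ1 microscope at 37°C and 5% CO2, live cells were imaged after compound addition. They had been stained at seeding with Hoechst33342, BioTracker Green Microtubule Cytoskeleton Dye, MitoTracker Red and Annexin V Alexa Fluor 680. CellPathfinder machine-learning gating assigned cells to Hoechst high-intensity objects or normal cells, normal cells to healthy, pyknosed or fragmented nuclei, and pyknosed cells to mitotic or apoptotic. Tubulin, mitochondrial-mass and membrane-permeability phenotypes are per cents of healthy-nucleus cells.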

HEK-293T = assay: Multiplex assay against HEK293T; assay type: toxicity, cell-based; conditions: human; how it was run: as §1
[1] = 12 h, 1 µM, compound concentration 1 uM
[2] = 12 h, 10 µM, compound concentration 10 uM
[3] = 24 h, 1 µM, compound concentration 1 uM
[4] = 24 h, 10 µM, compound concentration 10 uM
[5] = 48 h, 1 µM, compound concentration 1 uM
[6] = 48 h, 10 µM, compound concentration 10 uM

For N#Cc1c(N)nc(SCc2csc(-c3ccc(Cl)cc3)n2)c(C#N)c1-c1ccc(OCCO)cc1 [CAPADENOSON], the “Population Apoptotic (%)” value (Fibroblast; [1]) was 43% and 27%, the “Population Healthy Nuclei (%)” value (Fibroblast; [1]) was 80% and 43% and the “Population Hoechst High Intensity Objects (%)” value (Fibroblast; [1]) was 2% and 1%. For the same compound, the “Population Membrane Permeable-Phenotype (%)” value (Fibroblast; [1]) was 0% and 5%, the “Population Mitochondria Different-Phenotype (%)” value (Fibroblast; [1]) was 10% and 11% and the “Population Mitotic Cells (%)” value (Fibroblast; [1]) was 56% and 72%. The “Population Normal (%)” value (Fibroblast; [1]) was 97% and 98%, the “Population Pyknosed Nuclei (%)” value (Fibroblast; [1]) was 11% and 25% and the “Population Tubulin-Different-Phenotype (%)” value (Fibroblast; [1]) was 38% and 55%. The “Total Cell Count” value (Fibroblast; [1]) was 139 and 157, the “Population Apoptotic (%)” value (Fibroblast; [2]) was 31% and 41% and the “Population Fragmented Nuclei (%)” value (Fibroblast; [2]) was 23% and 41%. The “Population Healthy Nuclei (%)” value (Fibroblast; [2]) was 50% and 29%, the “Population Hoechst High Intensity Objects (%)” value (Fibroblast; [2]) was 1% and 8% and the “Population Membrane Permeable-Phenotype (%)” value (Fibroblast; [2]) was 0% and 20%. For the same compound, the “Population Mitochondria Different-Phenotype (%)” value (Fibroblast; [2]) was 10% and 14%, the “Population Mitotic Cells (%)” value (Fibroblast; [2]) was 68% and 58% and the “Population Normal (%)” value (Fibroblast; [2]) was 98% and 91%. The “Population Pyknosed Nuclei (%)” value (Fibroblast; [2]) was 25% and 29%, the “Population Tubulin-Different-Phenotype (%)” value (Fibroblast; [2]) was 80% and 97% and the “Total Cell Count” value (Fibroblast; [2]) was 172 and 128. The “Population Apoptotic (%)” value (Fibroblast; [3]) was 72% and 48%, the “Population Healthy Nuclei (%)” value (Fibroblast; [3]) was 80% and 44% and the “Population Hoechst High Intensity Objects (%)” value (Fibroblast; [3]) was 1% and 4%. The “Population Membrane Permeable-Phenotype (%)” value (Fibroblast; [3]) was 0% and 6%, the “Population Mitotic Cells (%)” value (Fibroblast; [3]) was 27% and 51% and the “Population Normal (%)” value (Fibroblast; [3]) was 98% and 95%. The “Population Pyknosed Nuclei (%)” value (Fibroblast; [3]) was 8% and 20%, the “Population Tubulin-Different-Phenotype (%)” value (Fibroblast; [3]) was 34% and 71% and the “Total Cell Count” value (Fibroblast; [3]) was 139 and 148. The “Population Apoptotic (%)” value (Fibroblast; [4]) was 38% and 41%, the “Population Fragmented Nuclei (%)” value (Fibroblast; [4]) was 26% and 43% and the “Population Healthy Nuclei (%)” value (Fibroblast; [4]) was 52% and 28%. For the same compound, the “Population Hoechst High Intensity Objects (%)” value (Fibroblast; [4]) was 2% and 6%, the “Population Membrane Permeable-Phenotype (%)” value (Fibroblast; [4]) was 0% and 17% and the “Population Mitochondria Different-Phenotype (%)” value (Fibroblast; [4]) was 26% and 25%. For the same compound, the “Population Mitotic Cells (%)” value (Fibroblast; [4]) was 61% and 58%, the “Population Normal (%)” value (Fibroblast; [4]) was 97% and 93% and the “Population Pyknosed Nuclei (%)” value (Fibroblast; [4]) was 20% and 27%. For the same compound, the “Population Tubulin-Different-Phenotype (%)” value (Fibroblast; [4]) was 67% and 94%, the “Total Cell Count” value (Fibroblast; [4]) was 179 and 131 and the “Population Apoptotic (%)” value (Fibroblast; [5]) was 88% and 69%. For the same compound, the “Population Fragmented Nuclei (%)” value (Fibroblast; [5]) was 16% and 38%, the “Population Healthy Nuclei (%)” value (Fibroblast; [5]) was 77% and 43% and the “Population Hoechst High Intensity Objects (%)” value (Fibroblast; [5]) was 2%. For the same compound, the “Population Membrane Permeable-Phenotype (%)” value (Fibroblast; [5]) was 0% and 6%, the “Population Mitochondria Different-Phenotype (%)” value (Fibroblast; [5]) was 7% and 12% and the “Population Mitotic Cells (%)” value (Fibroblast; [5]) was 11% and 30%. For the same compound, the “Population Normal (%)” value (Fibroblast; [5]) was 97%, the “Population Pyknosed Nuclei (%)” value (Fibroblast; [5]) was 6% and 17% and the “Population Tubulin-Different-Phenotype (%)” value (Fibroblast; [5]) was 37% and 60%. For the same compound, the “Total Cell Count” value (Fibroblast; [5]) was 147 and 151, the “Population Apoptotic (%)” value (Fibroblast; [6]) was 81% and 36% and the “Population Fragmented Nuclei (%)” value (Fibroblast; [6]) was 32% and 57%. For the same compound, the “Population Healthy Nuclei (%)” value (Fibroblast; [6]) was 53% and 29%, the “Population Hoechst High Intensity Objects (%)” value (Fibroblast; [6]) was 2% and 0% and the “Population Membrane Permeable-Phenotype (%)” value (Fibroblast; [6]) was 0% and 11%. The “Population Mitochondria Different-Phenotype (%)” value (Fibroblast; [6]) was 32% and 30%, the “Population Normal (%)” value (Fibroblast; [6]) was 97% and 100% and the “Population Pyknosed Nuclei (%)” value (Fibroblast; [6]) was 14% and 13%. The “Population Tubulin-Different-Phenotype (%)” value (Fibroblast; [6]) was 78% and 95%, the “Total Cell Count” value (Fibroblast; [6]) was 187 and 142 and the “Population Apoptotic (%)” value (HEK-293T; [1]) was 36% and 54%. For the same compound, the “Population Fragmented Nuclei (%)” value (HEK-293T; [1]) was 6%, the “Population Healthy Nuclei (%)” value (HEK-293T; [1]) was 79% and 80% and the “Population Hoechst High Intensity Objects (%)” value (HEK-293T; [1]) was 8% and 4%. The “Population Membrane Permeable-Phenotype (%)” value (HEK-293T; [1]) was 0%, the “Population Mitochondria Different-Phenotype (%)” value (HEK-293T; [1]) was 59% and 60% and the “Population Mitotic Cells (%)” value (HEK-293T; [1]) was 63% and 45%. For the same compound, the “Population Normal (%)” value (HEK-293T; [1]) was 91% and 95%, the “Population Pyknosed Nuclei (%)” value (HEK-293T; [1]) was 13% and 12% and the “Population Tubulin-Different-Phenotype (%)” value (HEK-293T; [1]) was 44% and 34%. The “Total Cell Count” value (HEK-293T; [1]) was 373 and 375, the “Population Apoptotic (%)” value (HEK-293T; [2]) was 57% and 70% and the “Population Fragmented Nuclei (%)” value (HEK-293T; [2]) was 7% and 6%. The “Population Healthy Nuclei (%)” value (HEK-293T; [2]) was 75% and 73%, the “Population Hoechst High Intensity Objects (%)” value (HEK-293T; [2]) was 12% and 14% and the “Population Membrane Permeable-Phenotype (%)” value (HEK-293T; [2]) was 0% and 1%. For the same compound, the “Population Mitochondria Different-Phenotype (%)” value (HEK-293T; [2]) was 82% and 85%, the “Population Mitotic Cells (%)” value (HEK-293T; [2]) was 42% and 29% and the “Population Normal (%)” value (HEK-293T; [2]) was 87% and 85%. The “Population Pyknosed Nuclei (%)” value (HEK-293T; [2]) was 17% and 20%, the “Population Tubulin-Different-Phenotype (%)” value (HEK-293T; [2]) was 62% and 63% and the “Total Cell Count” value (HEK-293T; [2]) was 307 and 388. The “Population Apoptotic (%)” value (HEK-293T; [3]) was 36% and 37%, the “Population Fragmented Nuclei (%)” value (HEK-293T; [3]) was 5% and 7% and the “Population Healthy Nuclei (%)” value (HEK-293T; [3]) was 76% and 79%. For the same compound, the “Population Hoechst High Intensity Objects (%)” value (HEK-293T; [3]) was 6% and 4%, the “Population Membrane Permeable-Phenotype (%)” value (HEK-293T; [3]) was 2% and 0% and the “Population Mitochondria Different-Phenotype (%)” value (HEK-293T; [3]) was 38% and 44%. The “Population Mitotic Cells (%)” value (HEK-293T; [3]) was 63% and 62%, the “Population Normal (%)” value (HEK-293T; [3]) was 93% and 95% and the “Population Pyknosed Nuclei (%)” value (HEK-293T; [3]) was 17% and 12%. The “Population Tubulin-Different-Phenotype (%)” value (HEK-293T; [3]) was 34% and 23%, the “Total Cell Count” value (HEK-293T; [3]) was 450 and 456 and the “Population Apoptotic (%)” value (HEK-293T; [4]) was 65% and 73%.
